Reference: PMC5503476 (Bioorganic & medicinal chemistry letters, 2017)
Converted amounts (≈) assume the structure as drawn.

Legend:
[1] = Aqueous solubility by HPLC-UV; format: physicochemical
wild-type HIV-1 (NL4-3) = assay: Anti-HIV activity against wild-type HIV-1; format: cell-based; conditions: Human immunodeficiency virus 1, NL43, TZM-bl, read-out: EC50 NL4-3
Procedure, shortened: (§1)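 Wild-type HIV-1 NL4-3 and the E138K+M184I resistant strain were tested in parallel in TZM-bl cells, with a reference NNRTI alongside. EC50 was read from luciferase reporter gene expression. New analogues were tested up to 100 ng/mL, with at least three experiments (n = 3). Fold change is the resistant-strain EC50 divided by the wild-type EC50.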

NL4-3 variant E138K = format: cell-based, HIV-1
[2] = test system: NL4-3 variant E138K+M184I; format: cell-based, HIV-1
Procedure, shortened: as §1

Cytotoxicity = format: cell-based; conditions: human, TZM-bl cells
[3] = Human plasma stability assay; format: in vitro ADME
[4] = 0.01 M HCl, pH 2, aqueous with cosolvent or surfactant or cyclodextrin
[5] = EC50(resistant viral strain)/EC50(wild-type viral strain)

`Cc1cc(/C=C/C#N)cc(C)c1Nc1ccnc(Nc2ccc(C#N)cc2)n1` [compound 2, rilpivirine, reference compound] showed a solubility kinetic at 4 h [1, 4] of 86.8 µg/mL (≈ 237 µM).
For `Cc1cc(/C=C/C#N)cc(C)c1Oc1cc(Nc2ccc(C#N)cc2)c(N)cc1C(N)=O` [compound 3], the EC50 (wild-type HIV-1 (NL4-3)) was 1.82 ± 0.57 nM, the “Resistance fold change (FC) E138K” value (NL4-3 variant E138K; [5]) was 1.9 and the EC50 (NL4-3 variant E138K; Human immunodeficiency virus 1, NL43, TZM-bl, read-out: EC50 E138K) was 3.55 ± 0.64 nM. The “Resistance fold change (FC) E138K+M184I” value [2, 5] was 1.9, the EC50 ([2]; Human immunodeficiency virus 1, NL43, TZM-bl, read-out: EC50 E138K+M184I) was 3.55 ± 1.02 nM and the CC50 (Cytotoxicity) was > 23600 nM. The solubility kinetic at 4 h [1, 4] was 2.09 µg/mL (≈ 4.94 µM) and the solubility kinetic at 4 h ([1]; phosphate buffer, pH 7.4, aqueous with cosolvent or surfactant or cyclodextrin) was 0.63 µg/mL (≈ 1.49 µM).
Compound `CC(C)NCC(O)COc1cccc2ccccc12` (stereo not shown) [propranolol] has a half-life at 10 μg/mL [3] of 80 h.
